# Reference: publication PMC5759846 (Infection and Drug Resistance, 2018)
# Key:
# [1] = introduction; ref [15]–[17]; cited from earlier work
# [2] = Serum teicoplanin trough concentration; assay type: in vivo, Chinese patients; conditions: day 4
# Outline: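 Day-4 serum (2–3 mL, additive-free tubes, spun 3,500 rpm 10 min) drawn 30 min before maintenance dose; trough measured by HPLC. Cure or failure judged days 5–7 after last dose from symptoms, laboratory and bacteriological findings. Target 15–30 mg/L; mean ± SD.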
# [3] = introduction; ref [15]–[17]; cited from earlier work; remark: listed apart in the source
# [4] = Group B, n=30, loading 400 mg q12h x3, maintenance 400 mg/day
# [5] = Group C, n=17, loading 400 mg q12h x2, maintenance 200 mg/day
# [6] = Group D, n=30, loading 400 mg q12h x1-3, maintenance 200 mg/day
substance,measurement,setting,value
teicoplanin,elimination half-life,[1],30 to 180 h
same,Mean teicoplanin Cmin for a failure,"[2]; 38 patients with failed response, all groups, mean ± SD, SD",10010 ± 2370 ng/mL
same,Mean teicoplanin Cmin for a successful response,"[2]; 75 patients with clinical cure, all groups, mean ± SD, SD",18920 ± 5120 ng/mL
same,Proportion of patients achieving target range Cmin 15–30 mg/L,[2]; [4],66.67%
same,Proportion of patients with Cmin 10–30 mg/L,[2]; [4],86.67%
same,Proportion of patients achieving target range Cmin 15–30 mg/L,[2]; [5],70.59%
same,Proportion of patients with Cmin 10–30 mg/L,[2]; [5],88.23%
same,Proportion of patients achieving target range Cmin 15–30 mg/L,[2]; [6],23.33%
same,Proportion of patients with Cmin 10–30 mg/L,[2]; [6],70%
same,plasma protein-binding rate,[3],over 90%
